# Screening data (PubChem BioAssay)
# Hits are enriched below; roughly 1.2% of the tested compounds scored in any of these assays.
# Yeast superoxide: lowers age-related superoxide in aged yeast cells; S. cerevisiae aged cells, superoxide DHE fluorescence; hits give low values; superoxide response (% of plate mean), % at 10 µM; 330,000 compounds, 0.18% hits;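 active = superoxide response under a set limit, about three screen SD below normal, cut at about 65% in these data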;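 also: yeast aged for seven days with compound at 30 °C before DHE staining; 100% = average MFI of all compound-treated wells on the plate with controls excluded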
# ASAP1 inh: ASAP1 ArfGAP inhibition; 360,000 compounds, 0.19% hits; inhibition, % at 16.5 µM; ASAP1-stimulated ARF1 GTP hydrolysis, GDP FP detection; Q9ULH1; AID 624377; in the data active = inhibition above about 25%;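 also: 0% = vehicle with enzyme and substrate and 100% = no enzyme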
# procasp7 counter: activates human procaspase-7, counter-screen for procaspase-3 activators; 330,000 compounds, 0.093% hits; activation, % at 8.5 µM; recombinant procaspase-7, Ac-DEVD-pNA absorbance 405 nm; D23A/D198A/D206A triple mutant, cannot self-cleave; scale: DMSO 0, 5 µM enzyme 100; P55210;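 active = percent activation above the screen-wide mean plus 3 SD, cut at about 25% in these data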
#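 signal = Epi-absorbance of released pNA at 405 nm, two timepoints | assay system = Uncleavable procaspase-7 mutant enzyme | reagent = Ac-DEVD-pNA substrate, 400 µM as added | times = 1 h enzyme–compound preincubation and 2 h substrate reaction, both 25 °C | benchmarks = low DMSO alone, high DMSO plus 5 µM PC-7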
# procasp3 activ: activates human procaspase-3; 330,000 compounds, 0.11% hits; AID 463141; activation, % at 8.5 µM; recombinant procaspase-3 D3A, Ac-DEVD-pNA absorbance 405 nm;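 active = activation above the mean of all tested compounds plus 3 SD, cut at about 21% in these data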;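 also: 0% = DMSO alone and 100% = DMSO wells spiked with extra 5 µM PC-3 D3A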
#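 Assay system: Procaspase-3 D3A mutant, all three cleavage aspartates alanine. Buffer or medium: Zinc-free HEPES saline buffer with Triton X-100. Times: 1 h compound preincubation, 2 h substrate hydrolysis at 25 °C. Measured by: 405 nm absorbance of p-nitroaniline, reads at 0 and 120 min. Read-out basis: percent activation relative to control range. Replicates: singlicate.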
# ARFGAP1 inh: rat ARFGAP1 inhibition | Arfgap1-stimulated ARF1 GTP hydrolysis, GDP FP detection | inhibition, % at 16.5 µM | 360,000 compounds, 0.26% hits | Q62848;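 active = inhibition above a per-plate limit, mean inhibition of low control wells plus 3 SD, cut at about 25% in these data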;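 also: 0% = DMSO wells with enzyme and 100% = wells lacking Arfgap1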
#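 Material: rat Arfgap1 catalytic domain, aa 1-136; also added: human ARF1(Δ1-17)-GTP substrate; compound dosing: one concentration, 16.5 µM, DMSO 1.26%; incubation: GTP hydrolysis reaction 2 h at 25 °C; measured by: Tracer-displacement fluorescence polarization with EDTA stop, 620/688 nm; evaluation: % inhibition from polarization; repeats: one replicate per compound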
# LANA-H2B inh: blocks KSHV LANA binding to histone H2A/H2B; cell-free LANA-H2A/H2B peptide, fluorescence polarization; inhibition, % (concentration not given with the values); 320,000 compounds, 0.6% hits; AID 2629; in the data active = inhibition mostly above about 10%, no sharp cut-off; inactive = mostly below about 6.7%
# Target sequence (Q9QR71 whole entry, looked up): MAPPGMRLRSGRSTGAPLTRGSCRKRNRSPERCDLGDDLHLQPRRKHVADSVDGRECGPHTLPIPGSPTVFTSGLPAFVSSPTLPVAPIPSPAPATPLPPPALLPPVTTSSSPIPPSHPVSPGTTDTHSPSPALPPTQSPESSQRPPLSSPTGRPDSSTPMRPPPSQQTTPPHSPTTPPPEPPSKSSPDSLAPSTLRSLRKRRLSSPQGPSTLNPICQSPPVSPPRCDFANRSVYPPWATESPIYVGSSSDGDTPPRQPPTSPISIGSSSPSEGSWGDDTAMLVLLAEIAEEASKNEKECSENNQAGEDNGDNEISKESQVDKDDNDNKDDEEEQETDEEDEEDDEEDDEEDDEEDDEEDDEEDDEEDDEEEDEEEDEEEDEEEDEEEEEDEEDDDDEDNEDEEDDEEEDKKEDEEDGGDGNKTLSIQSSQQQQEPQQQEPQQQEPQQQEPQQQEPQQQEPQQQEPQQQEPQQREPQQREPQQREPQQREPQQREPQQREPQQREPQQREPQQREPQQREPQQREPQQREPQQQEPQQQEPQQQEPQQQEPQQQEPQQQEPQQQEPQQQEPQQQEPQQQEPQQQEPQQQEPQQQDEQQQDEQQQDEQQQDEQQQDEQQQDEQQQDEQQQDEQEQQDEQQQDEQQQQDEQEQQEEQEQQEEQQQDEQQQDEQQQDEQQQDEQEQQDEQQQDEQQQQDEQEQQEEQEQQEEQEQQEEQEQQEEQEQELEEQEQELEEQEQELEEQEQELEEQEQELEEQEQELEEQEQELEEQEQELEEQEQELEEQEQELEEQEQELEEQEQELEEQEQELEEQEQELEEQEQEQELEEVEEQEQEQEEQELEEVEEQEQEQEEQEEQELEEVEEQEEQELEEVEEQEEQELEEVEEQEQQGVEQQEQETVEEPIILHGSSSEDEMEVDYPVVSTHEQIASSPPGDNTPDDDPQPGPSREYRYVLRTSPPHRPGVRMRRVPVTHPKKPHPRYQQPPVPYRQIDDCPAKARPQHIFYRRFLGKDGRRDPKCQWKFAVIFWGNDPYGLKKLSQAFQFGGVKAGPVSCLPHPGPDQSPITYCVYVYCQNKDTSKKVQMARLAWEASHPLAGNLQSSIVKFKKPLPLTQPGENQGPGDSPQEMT
# * = called active by the depositor; nt = not tested or not shown; + = active, no number; ! = not confirmed by another sample.
SMILES,Yeast superoxide,ASAP1 inh,procasp7 counter,procasp3 activ,ARFGAP1 inh,LANA-H2B inh
Cc1c(NC(=O)CN2C(=O)c3cccc4cccc2c34)c(=O)n(-c2ccccc2)n1C,100.9,-8.4,-5.5,-9.1,-3.5,18.2*
CCOC(=O)C1=NN(c2ccccc2)C2C(=O)N(c3ccccc3OC)C(=O)C12 (stereo not drawn),92.7,2.2,0.6,2.0,1.9,-4.4
CCN(CC)C(CNC(=O)CSc1nnnn1-c1c(C)cccc1C)c1ccco1 (stereo not drawn),nt,-2.0,nt,nt,1.8,nt
C[C@@H]1CN([C@H](C)CO)C(=O)c2cc(NC(=O)Nc3ccc(C(F)(F)F)cc3)ccc2O[C@H]1CN(C)S(=O)(=O)c1cccs1,98.0,26.0*,5.4,-3.0,10.6,1.7
COc1ccc(C(=O)N2CCOC2CNC(=O)C(=O)NCc2ccco2)cc1 (stereo not drawn),89.6,5.0,-10.5,2.6,-1.7,+
CCCc1cc(=O)oc2cc(OCC(=O)NCCCN3CCOCC3)ccc12,107.3,0.9,19.0,-2.1,-4.2,1.2
COc1ccc(CCN2CCCC(CN(C)C(=O)c3ccoc3)C2)cc1 (stereo not drawn),106.0,7.8,nt,nt,-3.1,15.4*
C[C@H](CO)N1C[C@H](C)[C@@H](CN(C)S(C)(=O)=O)Oc2ccc(NC(=O)CCN3CCOCC3)cc2C1=O,97.5,-0.5,26.7*,-2.2,-3.5,nt
CCCC(=O)Nc1ccc(S(=O)(=O)N2CCCC2)cc1,106.1,21.2,9.0,0.7,-7.0,1.3
CSC(=NC#N)N1CCN(c2ccccn2)CC1,83.8,3.3,11.1,1.2,-12.1,30.0*
c1ccc(CN(CC2=NCCN2)c2ccccc2)cc1,92.6,-2.4,-8.0,0.7,1.0,5.9
Cc1sc2ncnc(SCC(=O)NNC(=O)COc3cccc4ccccc34)c2c1C,106.1,7.0,10.1,8.3,-1.1,-2.6
CC(C)C(c1nnnn1Cc1ccc(F)cc1)N1CCC(C(N)=O)CC1 (stereo not drawn),103.1,-16.4,-1.7,6.1,-6.0,38.6*
CCOC(=O)C1CCCN(CCC(=O)Nc2cc(C)ccc2C)C1 (stereo not drawn),73.0,17.1,6.0,4.6,0.7,-3.5
CCOC(=O)c1cncc(C#CCO)c1,103.3,-2.3,-0.2,-9.0,13.8,-1.4
CC(C)CCc1noc(CN2CCC(CCN3CCCC3=O)CC2)n1,81.0,11.9,4.7,7.9,3.7,10.7*
COc1ccc(C(=O)Nc2ccnn2C2CCN(CC3CC=CCC3)CC2)cc1 (stereo not drawn),95.6,-1.4,nt,nt,-3.9,16.1*
O=C(CN1C(=O)CSc2ccc(S(=O)(=O)N3CCCCCC3)cc21)NCCc1ccccc1,nt,0.7,nt,nt,7.7,nt
CCN1/C(=C/C=C/C=C/C=C/c2sc3ccccc3[n+]2CC)Sc2ccccc21,101.9,-1.6,-27.6,-19.2,32.1*,-8.1
COc1ccc(-c2ncn(CCc3ccccc3OC)c2CC(C)C)cc1,nt,-0.6,nt,nt,-23.2,nt
CN1[C@@H]2CC(OC(=O)[C@H](CO)c3ccccc3)C[C@H]1[C@@H]1O[C@@H]12 (stereo partly drawn),118.3,14.0,nt,nt,6.2,26.9*!
COc1ccc2[nH]cc(CCNS(=O)(=O)c3ccccc3)c2c1,106.7,0.1,-2.3,-3.8,-1.1,0.8
CC(C)N(c1cc(=O)nc2ccccn12)C(C)C,nt,-10.1,nt,nt,-13.2,nt
CC(=O)Nc1ccc(NC(=O)c2ccc3sc([C@H]4C[C@H](O)[C@@H](CO)O4)nc3c2)cc1,nt,2.0,nt,nt,3.0,nt
CCCc1nnc(NS(=O)(=O)c2ccc(OC)cc2)s1,112.5,5.5,-1.9,1.0,10.0,15.3*
SMILES,Yeast superoxide,ASAP1 inh,procasp7 counter,procasp3 activ,ARFGAP1 inh,LANA-H2B inh
O=C(NCC1CCCO1)C(=O)NCC1CCCN1S(=O)(=O)c1ccccc1 (stereo not drawn),106.5,0.3,9.5,1.3,-5.1,4.5
Cc1ccc(NC(=O)Nc2ccc(F)cc2F)c(OC(F)F)c1,101.8,3.0,9.9,8.7,20.3,102.5*
COC1=CC(C)C2CC3OC(O)CC4C(C)=C(OC)C(=O)C(C2(C)C1=O)C34C (stereo not drawn),nt,-2.7,nt,nt,5.9,nt
O=C(COC(=O)c1ccc(F)cc1F)Nc1ccc(Cl)cn1,126.9,-3.3,13.5,-4.2,13.8,24.5*
CCc1ccc(C(C)NC(=S)NC2CCCCC2)cc1 (stereo not drawn),101.8,nt,nt,nt,nt,2.1
Cc1noc(C)c1NC(=O)Nc1ccc2c(c1)C(=O)N([C@H](C)CO)C[C@H](C)[C@H](CN(C)C)O2,107.4,0.9,-2.8,-3.6,7.6,46.2*
CC(C)(C)OC(=O)N1CCC[C@@H]1C(=O)N1CCC[C@H]1C(=O)NCc1ccccc1,nt,1.8,nt,nt,3.3,nt
Cc1c2cc(O)c(=O)cc-2oc2cc(O)c(O)cc12,68.8,9.1,-38.5,-20.1,-9.1,114.2*
CN(Cc1ccccc1)C(=O)CSc1cc(=O)n(C)c2ccccc12,106.2,11.8,2.2,-4.9,3.7,1.6
Cc1cccc(C)c1NC(=O)c1nc(S(=O)(=O)Cc2ccccc2)ncc1Cl,110.8,15.9,-3.6,-3.6,1.4,nt
O=C(OCCN1C(=O)c2cccc3c(N4CCOCC4)ccc(c23)C1=O)c1ccccc1Cl,101.1,17.7,-25.3,-25.9,9.9,27.4*
O=C(CC1SC(N2CCOCC2)=NC1=O)Nc1ccc(Cl)c(C(F)(F)F)c1 (stereo not drawn),90.3,-12.2,17.0,3.7,-9.6,21.8*
CN(C)CCCNC(=S)N(CCCN(C)C)Cc1cc2cc3c(cc2[nH]c1=O)OCO3,103.4,4.7,-3.2,9.9,-18.1,19.9*
O=C(O)Cc1ccc(O)c(F)c1,100.3,-11.0,-1.1,2.2,2.3,47.0*!
O=C(OCCN1C(=O)c2cccc3c(N4CCOCC4)ccc(c23)C1=O)c1ccc(Cl)cc1Cl,85.2,2.8,-21.2,-24.4,8.9,30.1*
Cc1ccc(N2CC(C(=O)N3CCN(Cc4ccc5c(c4)OCO5)CC3)CC2=O)cc1 (stereo not drawn),103.8,3.9,3.0,-10.6,3.5,52.2*
O=C(NCc1ccccc1)C(c1ccc(C(F)(F)F)cc1)N1CCN(CCN2CCOCC2)CC1 (stereo not drawn),nt,-0.5,nt,nt,11.6,nt
CCN(c1ccc(OC)cc1)S(=O)(=O)c1ccc2c(c1)CCN2C(=O)CCC(=O)O,107.8,10.8,-0.9,-2.9,-9.9,-1.4
CCOC(=O)c1csc(NC(=O)CSc2nnnn2-c2ccc3c(c2)OCCO3)n1,104.9,7.2,0.8,-1.4,4.0,2.5
COc1ccc(C(C(=O)NCCC(C)C)N(CCO)C(=O)c2snc(C(N)=O)c2N)cc1 (stereo not drawn),107.4,6.6,-2.0,2.7,-9.9,23.3*
